Screening results: PubChem, The Scripps Research Institute Molecular Screening Center
Only some compounds are listed: those with a hit (about 1.2% of all), similar ones and a draw of the others.
ASAP1 inh = inhibitors of human ASAP1 ArfGAP activity, primary screen, biochemical, fluorescence polarization; inhibition, % at 16.5 µM; ASAP1-stimulated ARF1 GTP hydrolysis, GDP FP detection; actives 0.19% (n = 360,000); in the data active = inhibition above about 25%
Rin1 Abl inh = inhibitors of Rin1-Abl protein binding, primary screen, biochemical, TR-FRET; inhibition, % at 7.35 µM; AID 588664, 2011; Tyrosine-protein kinase ABL1 (Homo sapiens) + Ras and Rab interactor 1 (Homo sapiens), …; actives 0.4% (n = 360,000); in the data active = inhibition above about 5%, passing the limit was not always enough
GalR3 antag = GalR3 antagonists in HEK293 cells, primary screen, cell-based, fluorescence readout; AID 651719, 2012; inhibition, % at 3 µM; actives 0.44% (n = 360,000); Galanin receptor type 3 (Homo sapiens), O60755; HEK293 GalR3-CNG cAMP membrane potential fluorescence; galR3 body fused to GalR1 C-terminus;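 active = inhibition above the screen-wide average plus 3 SD, cut at about 13% in these data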;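 also: forskolin and galanin both at EC90 stimulate the cells; cAMP rise reported by CNG channel membrane potential dye signal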
Target sequence (O60755 1-299 limits assumed): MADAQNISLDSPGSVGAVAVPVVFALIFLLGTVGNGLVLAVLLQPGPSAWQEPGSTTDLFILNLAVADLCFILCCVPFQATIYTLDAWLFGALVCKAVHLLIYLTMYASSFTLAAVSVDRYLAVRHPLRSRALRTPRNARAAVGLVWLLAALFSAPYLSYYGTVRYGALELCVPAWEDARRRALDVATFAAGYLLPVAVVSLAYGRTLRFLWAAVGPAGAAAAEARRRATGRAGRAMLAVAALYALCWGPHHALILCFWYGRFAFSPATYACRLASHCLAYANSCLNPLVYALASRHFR
ARFGAP1 inhibitor = inhibitors of rat ARFGAP1 GAP activity, primary screen, biochemical, fluorescence polarization, GDP tracer. ADP-ribosylation factor GTPase-activating protein 1 (Rattus norvegicus), Q62848. Arfgap1-stimulated ARF1 GTP hydrolysis, GDP FP detection. inhibition, % at 16.5 µM. actives 0.26% (n = 360,000). AID 651572, 2012;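 active = inhibition above a per-plate limit, mean inhibition of low control wells plus 3 SD, cut at about 25% in these data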
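System: truncated rat Arfgap1 GAP domain / Medium: HEPES-based buffer, pH 7.5 / Also added: N-terminally truncated human ARF1-GTP substrate / Incubation: enzyme reaction 120 min at 25 °C after 20 min preincubation / Measured by: FP of antibody-bound GDP Alexa 633 tracer, ex 620/em 688 nm / Replicates: singlicate, each compound tested once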
GalR3 antag conf = GalR3 antagonist hit confirmation, cell-based, fluorescence, triplicate | inhibition, % at 3 µM | AID 652245, 2013 | actives 59% (n = 1,600) | HEK293 GalR3 CNG cAMP biosensor, membrane potential fluorescence; galR3 fused to GalR1 carboxy tail; challenged with forskolin and galanin at EC90 | shares compounds with GalR3 antag;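 active = inhibition above the primary screen's cutoff, the mean inhibition of all screened compounds plus 3 SD, cut at about 13% in these data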
CNG parental = nonspecific cAMP agonists in parental HEK-CNG cells, counter-screen for GalR3 antagonist project, cell-based, fluorescence, high throughput | shares compounds with GalR3 antag | HEK293-CNG parental cells, cAMP membrane potential fluorescence; normalised: DMSO wells 0%, forskolin wells 100% | activation, % at 3 µM | actives 10% (n = 1,600); in the data active = activation above about 1.3%
Large screens that a line does not name were inactive (follow-up assays come after a bar, where shown).

O=C(COC(=O)/C=C/c1cccc(Cl)c1)Nc1ccc2[nH]c(=O)[nH]c2c1	GalR3 antag 35 | GalR3 antag conf 44 | CNG parental 6.9
Cc1oc2c(C)c3oc(=O)c(CCC(=O)N4C[C@H]5C[C@@H](C4)c4cccc(=O)n4C5)c(C)c3cc2c1C	GalR3 antag 15 | GalR3 antag conf inactive | CNG parental inactive
O=C(NCc1ccccc1)[C@H]1CCCN1C(=O)[C@H]1CCCN1C(=O)c1ccc(F)cc1F	none (no result: Rin1 Abl inh)
COc1cc(OC)c(C#N)c(S(=O)(=O)Cc2ccccc2)c1	none
CCc1cc2c(nc1CC)CCCN2S(=O)(=O)c1ccc(C)cc1	none (no result: Rin1 Abl inh)
CCn1nc(CC(=O)Nc2ccc(-n3cnnn3)c(OC)c2)c2ccccc2c1=O	GalR3 antag 17 | GalR3 antag conf 17 | CNG parental inactive
O=[N+]([O-])c1ccccc1-c1cc(-c2cc(Cl)ccc2O)n[nH]1	GalR3 antag 19 | GalR3 antag conf inactive | CNG parental inactive
CCCCc1c(-c2ccccc2OC)ncn1Cc1ccccc1C	none (no result: Rin1 Abl inh)
COc1ccccc1C(=O)N1CCC2CCN(C(=O)OC(C)(C)C)C2C1 (stereo not given)	none (no result: Rin1 Abl inh)
COc1ccccc1NC(=O)c1ccc(NC(=O)c2ccco2)cc1	none
COc1cc(CCCN2C(N)=NC[C@@H]2c2ccccc2)cc(OC)c1OC	none (no result: GalR3 antag) | GalR3 antag conf inactive | CNG parental inactive
N#Cc1c([N+](=O)[O-])cc([N+](=O)[O-])cc1S(=O)(=O)Cc1ccccc1	GalR3 antag 64 | GalR3 antag conf 25 | CNG parental inactive
NC(=O)C1CCN(CC(=O)Nc2ccccc2Sc2ccc(Cl)cc2)CC1	none
COc1ccc(-c2[nH][nH]c(=O)c2NC(=O)c2ccccn2)cc1	none
CCOc1ccccc1Nc1cc2n(c(=O)n1)CCc1cc(OC)c(OC)cc1-2	GalR3 antag 53 | GalR3 antag conf 67 | CNG parental inactive
COc1ccccc1CCn1cnc(-c2ccc(Br)cc2)c1CC(C)C	none (no result: Rin1 Abl inh)
COC(=O)[C@]12C[C@H](CC(=O)N3CCOCC3)C(=O)N(Cc3ccccc3)C1=C[C@H](C(C)(C)C)O[C@@H]2C	none (no result: Rin1 Abl inh)
